Hits are enriched below; roughly 2.3% of the tested compounds scored in any of these assays.
PP1 counter – PP1-alpha phosphatase inhibitors, primary screen, counter-screen for PP5 inhibitor project, biochemical, fluorescence, OMFP substrate, single point; purified PP1alpha; Serine/threonine-protein phosphatase PP1-alpha catalytic subunit (Homo sapiens), P62136; 320,000 compounds, 0.9% hits; AID 2235, 2010; inhibition, % at 6.7 µM;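 active = inhibition above the mean inhibition of all tested compounds plus 3 SD, computed separately for each screening campaign, cut at about 15% in these data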
Target sequence (P62136 whole entry, looked up): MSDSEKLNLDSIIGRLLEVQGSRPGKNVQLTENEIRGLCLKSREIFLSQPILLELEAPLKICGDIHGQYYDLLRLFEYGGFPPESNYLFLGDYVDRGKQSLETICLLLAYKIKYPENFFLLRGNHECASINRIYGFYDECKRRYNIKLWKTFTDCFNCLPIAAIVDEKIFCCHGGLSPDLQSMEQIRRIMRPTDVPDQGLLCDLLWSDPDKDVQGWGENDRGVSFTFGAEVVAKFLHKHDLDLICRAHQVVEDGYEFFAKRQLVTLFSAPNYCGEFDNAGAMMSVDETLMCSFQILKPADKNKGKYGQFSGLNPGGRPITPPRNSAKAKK
PREPL inhibitor – PREPL enzyme inhibitors, primary screen, biochemical, fluorescence polarization. recombinant PREPL, fluorescence polarization activity-based probe. inhibition, % at 5.96 µM. Prolyl endopeptidase-like (Homo sapiens), Q4J6C6. 320,000 compounds, 0.68% hits; in the data active = inhibition above about 43%;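 also: 0% = enzyme with DMSO and 100% = wells lacking enzyme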
UCH37 inh – inhibitors of human UCH37 deubiquitinase, primary screen, biochemical, Ub-AMC cleavage, fluorescence; inhibition, % (test concentration not listed); AID 588478, 2011; 330,000 compounds, 0.33% hits; Ubiquitin carboxyl-terminal hydrolase isozyme L5 (Homo sapiens), Q9Y5K5; purified proteasome/UCH37;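 active = mean inhibition over replicate wells above about 20%, limit read from the data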;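 also: 0% = compound-free wells with enzyme and 100% = wells lacking proteasome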
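Reagent: Ub-AMC substrate; assay system: Proteasome-associated human UCH37 deubiquitinase; controls: no-proteasome and no-compound wells; read-out: % inhibition of Ub-AMC cleavage fluorescence; timing: 30 min preincubation with enzyme, 25 min cleavage at room temperature; signal: AMC fluorescence from Ub-AMC cleavage, excitation 355 nm, emission 460 nm; buffer or medium: Tris-HCl pH 7.4 plus ovalbumin, ATP-MgCl2, DTT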
CTSL1 counter – Fasciola hepatica cathepsin L1 inhibitors, primary screen, counter-screen for PFM18AAP inhibitor project, biochemical, QFRET, fluorogenic peptide substrate; recombinant F. hepatica cathepsin L1, Z-Leu-Arg-MCA fluorescence; inhibition, % at 5.96 µM; 300,000 compounds, 0.49% hits; AID 1906, 2009;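 active = inhibition above the mean of all tested compounds plus 3 SD, set per screening campaign, cut at about 17% in these data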;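 also: 0% = plate median of test compound wells and 100% = 1 µM Z-Phe-Ala-diazomethylketone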
PP5 primary – PP5 phosphatase inhibitors, primary screen, biochemical, fluorescence; inhibition, % at 6.7 µM; purified PP5c, OMFP substrate fluorescence; 320,000 compounds, 0.18% hits;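 active = inhibition above the campaign's mean inhibition across all tested compounds plus 3 SD, cut at about 9.5% in these data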;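 also: 0% = DMSO only and 100% = 100 µM cantharidin control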
UBC13 polyUb – UBC13 polyubiquitin chain formation inhibitors, primary screen, biochemical, TR-FRET, uHTS; inhibition, % at 20 µM; Ubiquitin-conjugating enzyme E2 N (Homo sapiens), P61088; 330,000 compounds, 0.47% hits; in the data active = inhibition above about 45%, passing the limit was not always enough
Target sequence (P61088 whole entry, looked up): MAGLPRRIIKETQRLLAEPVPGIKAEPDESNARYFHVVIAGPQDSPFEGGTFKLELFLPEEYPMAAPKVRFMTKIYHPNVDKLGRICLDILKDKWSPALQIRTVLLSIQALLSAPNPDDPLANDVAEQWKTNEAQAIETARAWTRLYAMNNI
Numbers without * were called inactive; x = no result shown.

SMILES	PP1 counter	PREPL inhibitor	UCH37 inh	CTSL1 counter	PP5 primary	UBC13 polyUb
COc1ccc(CC(=O)NN=C(C)CC(=O)NCc2ccco2)cc1OC	x	x	2.4	x	x	x
Cc1ccc2c(c1)-c1c(cnn1CC(=O)N(Cc1ccco1)C1CCCCC1)CO2	4.0	3.2	1.6	29.0*	2.3	15.9
CC(=NNC(=O)c1ccccc1O)C1C(=O)c2ccccc2C1=O	x	x	20.9*	x	x	x
N#CCC(=O)Nc1ccc(C(=O)NCCC(c2ccccc2)c2ccccc2)cc1	16.0*	-26.8	0.3	0.4	2.6	-6.4
O=C(NCc1ccc(Cl)cc1)C1CCN(C(=O)c2ccco2)CC1	-7.2	-2.0	0.9	-1.4	0.1	1.6
CN(/C=C/C(=C\C=[N+](C)c1ccccc1)OCCCS(=O)(=O)[O-])c1ccccc1	-1.4	3.0	20.1*	2.2	-0.1	-19.6
COc1ccc(/C=C/C(=O)NC(=S)NNC(=O)c2cccs2)cc1	16.5*	3.3	x	-1.3	-1.9	-33.9
CC1=C(C)/C(=N/OC(=O)c2cccc([N+](=O)[O-])c2)C=CC1=O	1.6	-4.6	x	17.4*	1.9	1.7
COc1cc(/C=C(\NC(=O)c2ccccc2)C(=O)NCCO)c([N+](=O)[O-])cc1OC	-1.8	8.7	2.3	0.2	-1.2	3.0
Cc1ccccc1C(=O)NNC(=O)CSc1nc2ccccc2c(=O)[nH]1	-4.5	2.7	2.9	18.2*	1.6	-2.8
CCC1(CC)NC(=O)NC1=O	-5.0	-4.1	31.5*	-0.7	0.4	4.3
COc1ccc(C=NNc2nc3ccccc3c(=O)[nH]2)cc1	x	x	5.7	x	x	x
CC(=O)c1ccc(OCC(O)CN2CCN(CC(O)COc3ccc(C(C)=O)cc3)CC2)cc1 (stereo not given)	-2.8	-11.5	-0.7	-2.9	2.2	4.9
CC1(C(=O)NN=Cc2ccc([N+](=O)[O-])o2)CC1(Br)Br (stereo not given)	x	x	9.7	x	x	x
O=C(CSc1nnc(SCc2cccc3ccccc23)s1)N/N=C/C=C/c1ccccc1[N+](=O)[O-]	16.1*	-2.5	x	4.2	1.3	9.1
CC(=NNC(=O)CSc1nnc(C)s1)c1ccc(Cl)cc1	x	x	4.7	x	x	x
CN(C)c1ccc(C(=O)c2ccccc2C(=O)O)c(O)c1	-2.8	6.0	23.0*	8.0	3.4	-9.8
CCc1ccc(N2C(=O)Cc3c2nc(N)c(C#N)c3N)cc1	-3.0	43.6*	-3.4	3.2	1.5	-5.5
CCOC(=O)C(NC(=O)NC1CCCCC1)(c1ccccc1)C(F)(F)F (stereo not given)	-1.2	6.8	4.0	3.4	-0.7	4.3
CCOc1ccccc1/C=N/NC(=O)c1cccc(S(=O)(=O)N(CC)CC)c1	1.1	-11.3	x	0.3	-0.8	7.5
O=C(CSCc1ccccc1Br)NN=Cc1ccc2c(c1)OCO2	x	x	1.2	x	x	x
Cc1ccc(NC(=O)c2ccc(CN3CCc4ccccc4C3)cc2)cc1	2.4	-0.6	22.2*	-1.6	0.7	1.0
CCn1c(CSc2nnc(-c3ccoc3C)n2C)nc2cc(S(=O)(=O)N(C)C)ccc21	-1.8	6.4	-2.2	-3.1	-0.5	-2.0
Cn1nc([N+](=O)[O-])nc1Sc1nnc(-c2ccccc2)o1	1.4	1.6	3.6	63.4*	-0.1	-1.4
CCN(CC)CCN(C(=O)c1ccc(C(=O)c2ccccc2)cc1)c1nc2cc3c(cc2s1)OCO3	1.2	14.7	4.9	1.3	0.6	11.0
COc1ccc(C=NNC(=O)c2ccn[nH]2)cc1Cn1cc([N+](=O)[O-])cn1	x	x	5.9	x	x	x
C#CCOCCOCCOCCNc1nc(N2CCN(C(=O)[C@H]([C@@H](C)CC)n3cc([C@@H](N)CC(C)C)nn3)CC2)nc(N2CCN(C(=O)[C@H](CCCCN)n3cc([C@@H](N)C(C)CC)nn3)CC2)n1 (stereo not given in full)	4.0	11.4	0.0	31.5*	4.5	37.4
Cc1noc(/C=C/c2ccco2)c1S(=O)(=O)N1CCC(C(=O)N2c3ccccc3CC2C)CC1 (stereo not given)	17.4*	-3.4	2.3	-0.8	0.3	-13.0

Screening results (PubChem BioAssay)
